Where “and” joins values, the source holds several entries; their conditions need not be identical. Identical values can stand only once.
What was measured:
Type in all cases: functional
Staphylococcus aureus [1] = assay: Antimicrobial activity against vancomycin resistant Staphylococcus aureus VRS-10 expressing SCCmec type 2 element by microdilution method
Method in brief: (§1)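 Broth microdilution per CLSI in cation-adjusted Mueller-Hinton broth. Antibiotic powders were reconstituted per CLSI. The MIC was read visually as the lowest drug concentration with no visible growth. S. aureus ATCC 29213 and E. faecalis ATCC 29212 served as control strains. VISA and VRSA isolates came from the NARSA program.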

Staphylococcus aureus [2] = assay: Antimicrobial activity against methicillin-resistant Staphylococcus aureus
Staphylococcus aureus [3] = assay: Antimicrobial activity against community-acquired methicillin-resistant Staphylococcus aureus expressing SCCmec type 4a element by microdilution method
Method in brief: (§2)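 MIC by broth microdilution in cation-adjusted Mueller-Hinton broth, following CLSI guidelines; antibiotic powders reconstituted per CLSI. Read visually as the lowest drug concentration well with no visible growth. S. aureus ATCC 29213 and E. faecalis ATCC 29212 served as control strains. CA-MRSA: hospital patients culture-positive within 48 h of admission. DNSSA: patient blood isolates. VISA: obtained from the NARSA program.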

Staphylococcus aureus [4] = assay: Antimicrobial activity against community-acquired methicillin-resistant Staphylococcus aureus expressing SCCmec type 4 element by microdilution method; method in brief: as §2
Staphylococcus aureus [5] = assay: Antimicrobial activity against community-acquired methicillin-resistant Staphylococcus aureus expressing SCCmec type 2 element by microdilution method; method in brief: as §2
Staphylococcus aureus [6] = assay: Bactericidal activity against community-acquired methicillin-resistant Staphylococcus aureus expressing SCCmec type 4a element assessed as antibiotic concentration that reduced the number of viable cells by =>99.9% by colony count method
Method in brief: (§3)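 MBC per CLSI following microdilution in cation-adjusted Mueller-Hinton broth. Defined as the concentration giving ≥99.9% reduction in viable cells, judged from colony counts of the growth control well against Pearson rejection-value tables. CA-MRSA isolates were hospital patients' isolates with positive MRSA culture within 48 h of admission.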

Staphylococcus aureus [7] = assay: Bactericidal activity against community-acquired methicillin-resistant Staphylococcus aureus expressing SCCmec type 4 element assessed as antibiotic concentration that reduced the number of viable cells by =>99.9% by colony count method; method in brief: as §3
Staphylococcus aureus [8] = assay: Antimicrobial activity against community-acquired methicillin-resistant Staphylococcus aureus by microdilution method; method in brief: as §2
Staphylococcus aureus [9] = assay: Bactericidal activity against vancomycin-resistant Staphylococcus aureus assessed as antibiotic concentration that reduced the number of viable cells by =>99.9% by colony count method; method in brief: as §3
Staphylococcus aureus [10] = assay: Bactericidal activity against community-acquired methicillin-resistant Staphylococcus aureus assessed as antibiotic concentration that reduced the number of viable cells by =>99.9% by colony count method; method in brief: as §3
Staphylococcus aureus [11] = assay: Antimicrobial activity against vancomycin-intermediate Staphylococcus aureus by microdilution method; method in brief: as §1
Staphylococcus aureus [12] = assay: Bactericidal activity against vancomycin-intermediate Staphylococcus aureus assessed as antibiotic concentration that reduced the number of viable cells by =>99.9% by colony count method
Method in brief: (§4)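 MBC per CLSI guidelines. It was taken as the antibiotic concentration giving ≥99.9% reduction in viable cells, based on colony counts from the growth control well and rejection values from Pearson's tables.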

Staphylococcus aureus [13] = assay: Antimicrobial activity against daptomycin-nonsusceptible Staphylococcus aureus by microdilution method; method in brief: as §2
Staphylococcus aureus [14] = assay: Antimicrobial activity against vancomycin-resistant Staphylococcus aureus by microdilution method; method in brief: as §1
Staphylococcus aureus [15] = assay: Bactericidal activity against daptomycin-nonsusceptible Staphylococcus aureus assessed as antibiotic concentration that reduced the number of viable cells by =>99.9% by colony count method; method in brief: as §4
Staphylococcus aureus [16] = assay: Antimicrobial activity against vancomycin intermediate Staphylococcus aureus NRS-3 expressing SCCmec type 2 element by microdilution method; method in brief: as §2
Staphylococcus aureus [17] = assay: Antimicrobial activity against vancomycin intermediate Staphylococcus aureus NRS-4 expressing SCCmec type 2 element by microdilution method; method in brief: as §2
Staphylococcus aureus [18] = assay: Antimicrobial activity against vancomycin intermediate Staphylococcus aureus NRS-17 expressing SCCmec type 2 element by microdilution method; method in brief: as §2
Staphylococcus aureus [19] = assay: Antimicrobial activity against vancomycin intermediate Staphylococcus aureus NRS-18 expressing SCCmec type 2 element by microdilution method; method in brief: as §2
Staphylococcus aureus [20] = assay: Antimicrobial activity against vancomycin intermediate Staphylococcus aureus NRS-19 expressing SCCmec type 2 element by microdilution method; method in brief: as §2
Staphylococcus aureus [21] = assay: Antimicrobial activity against vancomycin intermediate Staphylococcus aureus NRS-22 expressing SCCmec type 2 element by microdilution method; method in brief: as §2
Staphylococcus aureus [22] = assay: Antimicrobial activity against vancomycin intermediate Staphylococcus aureus NRS-23 expressing SCCmec type 2 element by microdilution method; method in brief: as §2
Staphylococcus aureus [23] = assay: Antimicrobial activity against vancomycin intermediate Staphylococcus aureus NRS-24 expressing SCCmec type 2 element by microdilution method; method in brief: as §2
Staphylococcus aureus [24] = assay: Antimicrobial activity against vancomycin intermediate Staphylococcus aureus NRS-26 expressing SCCmec type 2 element by microdilution method; method in brief: as §2
Staphylococcus aureus [25] = assay: Antimicrobial activity against vancomycin intermediate Staphylococcus aureus NRS-27 expressing SCCmec type 2 element by microdilution method; method in brief: as §2
Staphylococcus aureus [26] = assay: Antimicrobial activity against vancomycin intermediate Staphylococcus aureus NRS-51 expressing SCCmec type 2 element by microdilution method; method in brief: as §2
Staphylococcus aureus [27] = assay: Antimicrobial activity against vancomycin intermediate Staphylococcus aureus NRS-68 expressing SCCmec type 2 element by microdilution method; method in brief: as §2
Staphylococcus aureus [28] = assay: Antimicrobial activity against vancomycin intermediate Staphylococcus aureus NRS-73 expressing SCCmec type 4d element by microdilution method; method in brief: as §2
Staphylococcus aureus [29] = assay: Antimicrobial activity against vancomycin intermediate Staphylococcus aureus NRS-74 expressing SCCmec type 2 element by microdilution method; method in brief: as §2
Staphylococcus aureus [30] = assay: Antimicrobial activity against vancomycin intermediate Staphylococcus aureus NRS-76 expressing SCCmec type 2 element by microdilution method; method in brief: as §1
Staphylococcus aureus [31] = assay: Antimicrobial activity against vancomycin intermediate Staphylococcus aureus NRS-118 expressing SCCmec type 1 element by microdilution method; method in brief: as §2
Staphylococcus aureus [32] = assay: Antimicrobial activity against vancomycin intermediate Staphylococcus aureus NRS-126 expressing SCCmec type 2 element by microdilution method; method in brief: as §2
Staphylococcus aureus [33] = assay: Antimicrobial activity against vancomycin intermediate Staphylococcus aureus NRS-402 expressing SCCmec type 2 element by microdilution method; method in brief: as §2
Staphylococcus aureus [34] = assay: Antimicrobial activity against vancomycin intermediate Staphylococcus aureus NRS-403 expressing SCCmec type 2 element by microdilution method; method in brief: as §2
Staphylococcus aureus [35] = assay: Antimicrobial activity against vancomycin intermediate Staphylococcus aureus NRS-404 expressing SCCmec type 2 element by microdilution method; method in brief: as §2
Staphylococcus aureus [36] = assay: Antimicrobial activity against vancomycin resistant Staphylococcus aureus VRS-1 expressing SCCmec type 2 element by microdilution method; method in brief: as §1
Staphylococcus aureus [37] = assay: Antimicrobial activity against vancomycin resistant Staphylococcus aureus VRS-2 expressing SCCmec type 2 element by microdilution method; method in brief: as §1
Staphylococcus aureus [38] = assay: Antimicrobial activity against vancomycin resistant Staphylococcus aureus VRS-3 expressing SCCmec type 4 element by microdilution method; method in brief: as §1
Staphylococcus aureus [39] = assay: Antimicrobial activity against vancomycin resistant Staphylococcus aureus VRS-4 expressing SCCmec type 4 element by microdilution method; method in brief: as §1
Staphylococcus aureus [40] = assay: Antimicrobial activity against vancomycin resistant Staphylococcus aureus VRS-5 expressing SCCmec type 2 element by microdilution method; method in brief: as §1
Staphylococcus aureus [41] = assay: Antimicrobial activity against vancomycin resistant Staphylococcus aureus VRS-6 expressing SCCmec type 2 element by microdilution method; method in brief: as §1
Staphylococcus aureus [42] = assay: Antimicrobial activity against vancomycin resistant Staphylococcus aureus VRS-7 expressing SCCmec element by microdilution method; method in brief: as §1
Staphylococcus aureus [43] = assay: Antimicrobial activity against vancomycin resistant Staphylococcus aureus VRS-8 expressing SCCmec element by microdilution method; method in brief: as §1
Staphylococcus aureus [44] = assay: Antimicrobial activity against vancomycin resistant Staphylococcus aureus VRS-9 expressing SCCmec type 2 element by microdilution method; method in brief: as §1

CCO/N=C(\C(=O)N[C@@H]1C(=O)N2C(C(=O)[O-])=C(Sc3nc(-c4cc[n+](C)cc4)cs3)CS[C@H]12)c1nsc(NP(=O)(O)O)n1 [CEFTAROLINE FOSAMIL]
0.55 µg/mL and 0.25 µg/mL: MIC (Staphylococcus aureus [13])
0.74 µg/mL and 0.25 µg/mL: MBC (Staphylococcus aureus [15])
0.25 µg/mL: MIC90 (Staphylococcus aureus [4]) | MBC (Staphylococcus aureus [10]; Staphylococcus aureus) | MIC (Staphylococcus aureus [24]) | MIC (Staphylococcus aureus [29]) | MIC (Staphylococcus aureus [30]) | MIC (Staphylococcus aureus [44])
1 µg/mL: MIC90 (Staphylococcus aureus [5]) | MIC90 (Staphylococcus aureus [8]) | MIC90 (Staphylococcus aureus [11]) | MBC50 (Staphylococcus aureus [12]) | MBC90 (Staphylococcus aureus [12]) | MBC50 (Staphylococcus aureus [15]) | MIC (Staphylococcus aureus [16]) | MIC (Staphylococcus aureus [26]) | MIC (Staphylococcus aureus [31]) | MIC (Staphylococcus aureus [32]) | MIC (Staphylococcus aureus [36])
0.5 µg/mL: MIC (Staphylococcus aureus [1]) | MIC90 (Staphylococcus aureus [3]) | MBC90 (Staphylococcus aureus [6]) | MBC90 (Staphylococcus aureus [7]) | MIC50 (Staphylococcus aureus [8]) | MBC50 (Staphylococcus aureus [9]) | MBC50 (Staphylococcus aureus [10]) | MIC50 (Staphylococcus aureus [11]) | MBC (Staphylococcus aureus [12]; Staphylococcus aureus) | MIC50 (Staphylococcus aureus [13]; Staphylococcus aureus) | MIC50 (Staphylococcus aureus [14]) | MIC90 (Staphylococcus aureus [14]) | MIC (Staphylococcus aureus [17]) | MIC (Staphylococcus aureus [18]) | MIC (Staphylococcus aureus [19]) | MIC (Staphylococcus aureus [20]) | MIC (Staphylococcus aureus [21]) | MIC (Staphylococcus aureus [22]) | MIC (Staphylococcus aureus [23]) | MIC (Staphylococcus aureus [25]) | MIC (Staphylococcus aureus [27]) | MIC (Staphylococcus aureus [28]) | MIC (Staphylococcus aureus [33]) | MIC (Staphylococcus aureus [34]) | MIC (Staphylococcus aureus [35]) | MIC (Staphylococcus aureus [37]) | MIC (Staphylococcus aureus [38]) | MIC (Staphylococcus aureus [39]) | MIC (Staphylococcus aureus [40]) | MIC (Staphylococcus aureus [41])
0.12 µg/mL: MIC (Staphylococcus aureus [2]) | MBC (Staphylococcus aureus [9]; Staphylococcus aureus) | MIC (Staphylococcus aureus [42]) | MIC (Staphylococcus aureus [43])
